# Experimental data as given in ChEMBL document CHEMBL4477178, “Biflorin, Isolated from the Flower Buds of Syzygium aromaticum L., Suppresses LPS-Induced Inflammatory Mediators via STAT1 Inactivation in Macrophages and Protects Mice from Endotoxin Shock” (J Nat Prod, 2016).
# Calls of active or inactive are those of the source. The calls are words filed in the database; no cut-off is given here.
# Key:
# [1] = test system: RAW264.7; test: Reduction in LPS-induced NF-kappa B activity in mouse RAW264.7 cells at 15 to 60 uM preincubated for 1 hr followed by LPS challenge for 12 hrs by luciferase reporter gene assay; type: cell-based
# [2] = test system: Rattus norvegicus; test: Antiinflammatory activity in Sprague-Dawley rat assessed as inhibition of croton oil-induced ear edema at 5 mg/kg, ip administered 1 hr before croton oil challenge measured after 3 hrs post challenge relative to control; type: functional
# Outline: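 Male SD rats given compound i.p. (5, 10 or 15 mg/kg) 1 h before topical croton oil (5% in 100 μL acetone) on the inner right ear; the left ear received acetone alone. After 3 h, rats were killed and 6 mm ear punches were taken and measured for thickness. Inhibition calculated relative to the croton-oil-only group; seven rats per group.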
# [3] = test system: Mus musculus; test: Inhibition of LPS-induced TNF-alpha mRNA expression in C57BL/6 mouse liver at 10 mg/kg, ip pretreated for 1 hr followed by LPS challenge for 6 hrs by qRT-PCR method; type: functional, organism-based
# Outline: (§1)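 Male C57BL/6 mice given 10 mg/kg i.p. or vehicle 1 h before LPS (Salmonella enterica, 25 mg/kg i.p.); liver collected 6 h after LPS, frozen at −80 °C. Liver mRNA by SYBR qRT-PCR normalized to β-actin; protein by Western blot for p-STAT1 (Y701, S727). Eight mice per group; mean ± SD.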
# [4] = test system: Rattus norvegicus; test: Antiinflammatory activity in Sprague-Dawley rat assessed as inhibition of croton oil-induced inflammatory cell infiltration at 10 mg/kg, ip administered 1 hr before croton oil challenge measured after 3 hrs by hematoxylin and eosin staining based assay; type: functional, organism-based
# Outline: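 SD male rats dosed i.p. (10 mg/kg) 1 h before topical croton oil (5% in acetone) on inner right ear; left ear got acetone only. At 3 h rats sacrificed, 6 mm ear punches taken, fixed in 4% paraformaldehyde overnight, paraffin-embedded, H&E-stained for edema and inflammatory cell infiltrate; seven animals per group.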
# [5] = test system: RAW264.7; test: Inhibition of LPS-induced JNK phosphorylation in mouse RAW264.7 cells at 15 to 60 uM preincubated for 1 hr followed by LPS challenge for 30 mins by Western blot analysis; type: cell-based
# Outline: (§2)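 RAW 264.7 pretreated 1 h at 15, 30 or 60 μM, then LPS 10 ng/mL for 30 min. Lysates Western-blotted for p-p38, p38, p-JNK, JNK, p-ERK, ERK with β-actin control; ECL, densitometry. Three independent experiments.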
# [6] = test system: Rattus norvegicus; test: Antiinflammatory activity in Sprague-Dawley rat assessed as reduction in carrageenan induced paw edema at 10 mg/kg, ip administered 1 hr before carrageenan challenge measured at 3 hrs post challenge relative to control; type: functional
# Outline: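 SD rats given compound i.p. (5, 10 or 15 mg/kg) 1 h before subplantar injection of 1% carrageenan in saline (0.1 mL) into the right hind paw. Paw volume measured by plethysmometer at 1, 3 and 5 h. Edema compared with the carrageenan-only group; seven rats per group.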
# [7] = test system: RAW264.7; test: Antiinflammatory activity in mouse RAW264.7 cells assessed as inhibition of LPS-induced nitric oxide production preincubated for 1 hr followed by LPS challenge for 24 hrs by Griess assay; type: functional, cell-based
# Outline: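 RAW 264.7 cells plated at 2 × 10^5 cells/mL and incubated overnight. Compound given at 15, 30 or 60 μM for 1 h, then LPS 10 ng/mL for 24 h. Nitrite in the medium measured by Griess reagent (10 min, room temperature, A540) against a NaNO2 standard. L-NIL 20 μM as positive control; IC50 derived; three independent experiments.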
# [8] = target: T1, Signal transducer and activator of transcription 1 (Mus musculus) (UniProt P42225); test: Inhibition of LPS-induced STAT1 phosphorylation at Y701 in C57BL/6 mouse peritoneal macrophages at 15 to 60 uM preincubated for 1 hr followed by LPS challenge for 120 mins by Western blot analysis
# T1 sequence (whole entry): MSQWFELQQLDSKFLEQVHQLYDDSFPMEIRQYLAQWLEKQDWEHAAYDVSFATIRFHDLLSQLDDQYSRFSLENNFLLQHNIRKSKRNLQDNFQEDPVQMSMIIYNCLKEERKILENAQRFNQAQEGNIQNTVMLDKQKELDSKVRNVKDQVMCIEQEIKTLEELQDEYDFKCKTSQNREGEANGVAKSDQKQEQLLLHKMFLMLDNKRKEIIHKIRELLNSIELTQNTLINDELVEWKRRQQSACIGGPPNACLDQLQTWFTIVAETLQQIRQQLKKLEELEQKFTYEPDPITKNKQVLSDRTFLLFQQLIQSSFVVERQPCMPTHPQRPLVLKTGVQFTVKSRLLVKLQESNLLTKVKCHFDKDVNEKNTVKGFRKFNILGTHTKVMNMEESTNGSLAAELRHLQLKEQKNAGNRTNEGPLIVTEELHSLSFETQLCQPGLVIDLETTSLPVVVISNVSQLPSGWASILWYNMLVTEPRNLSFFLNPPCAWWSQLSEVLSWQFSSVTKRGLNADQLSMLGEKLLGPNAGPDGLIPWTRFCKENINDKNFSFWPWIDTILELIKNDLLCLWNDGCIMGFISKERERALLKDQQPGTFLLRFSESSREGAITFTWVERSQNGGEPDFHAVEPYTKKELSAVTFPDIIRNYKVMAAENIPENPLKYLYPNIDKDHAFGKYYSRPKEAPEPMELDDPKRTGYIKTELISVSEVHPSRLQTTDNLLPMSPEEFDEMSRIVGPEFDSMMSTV
# Outline: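 Thioglycolate-elicited C57BL/6 peritoneal macrophages pretreated 1 h at 15, 30 or 60 μM, then LPS 10 μg/mL: 120 min for p-STAT1 Y701, 30 min for p-STAT1 S727, 60 min for p-STAT3 Y705. Western blot with phospho-specific and total STAT antibodies, β-actin control; three independent experiments.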
# [9] = test system: RAW264.7; test: Cytotoxicity against mouse RAW264.7 cells assessed as cell viability at 60 uM after 24 hrs by MTT assay in presence of LPS; type: cell-based; details: raw264.7, 24 h
# Outline: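 RAW 264.7 seeded at 1 × 10^5 cells/mL, grown overnight, exposed 24 h with or without LPS; MTT (5 mg/mL stock in PBS) added 4 h at 37 °C, formazan dissolved in DMSO, absorbance at 540 nm.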
# [10] = test system: Mus musculus; test: Inhibition of LPS-induced iNOS mRNA expression in C57BL/6 mouse liver at 10 mg/kg, ip pretreated for 1 hr followed by LPS challenge for 6 hrs by qRT-PCR method; type: functional, organism-based; outline: as §1
# [11] = target: MAP kinase p38 (Mus musculus) (UniProt P47811+O08911+Q9WUI1+Q9Z1B7); test: Inhibition of LPS-induced p38 MAPK phosphorylation in mouse RAW264.7 cells preincubated for 1 hr followed by LPS challenge for 30 mins by Western blot analysis; type: cell-based; outline: as §2
# [12] = test system: RAW264.7; test: Antiinflammatory activity in mouse RAW264.7 cells assessed as inhibition of LPS-induced iNOS mRNA expression at 60 uM after 2 to 12 hrs by qRT-PCR method; type: functional, cell-based
# Outline: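 RAW 264.7 stimulated with LPS 10 ng/mL with or without 60 μM for 2, 4, 6 and 12 h. Total RNA (1 μg) reverse-transcribed with MuLV RT and random primer; SYBR green real-time qPCR with gene-specific primers, triplicate Ct normalized to β-actin. Mean ± SD, three independent experiments.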
structure (smiles),measurement,setting,value
Cc1cc(=O)c2c(O)c([C@@H]3O[C@H](CO)[C@@H](O)[C@H](O)[C@H]3O)c(O)cc2o1 [BIFLORIN],inhibition,[1],inactive
same,inhibition in vivo at 5 mg/kg,[2],33.4%
same,inhibition,[3],Active
same,inhibition,[4],Active
same,inhibition,[5],inactive
same,inhibition in vivo at 10 mg/kg,[6],48%
same,IC50,[7],51.7 µM
same,inhibition,[8],Active
same,Activity,[9],Non-Toxic
same,inhibition,[10],Active
same,inhibition,[11],Dose-dependent effect
same,inhibition,[12],Active
